Tests used:
[1] = Inhibition of [3H]BTX binding to guinea pig voltage-dependent sodium channel
[2] = system: Mus musculus; experiment: Antiepileptic (anticonvulsant) activity in mice through maximal electroshock seizure (MES) assay; No anticonvulsant activity at 300 mg/kg; type: functional, organism-based; design: dose 300 mg/kg
In short: (§1)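 Mice dosed at 30, 100 and 300 mg/kg and tested 30 min after administration. Seizures were evoked by 60-cycle AC, 50 mA, delivered for 0.2 s through corneal electrodes, with saline instilled in the eye first. Protection means abolition of the hind limb tonic extension. MES ED50 was quantified on select compounds.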

[3] = molecular target: T1, GABA-A receptor; anion channel (Homo sapiens) (UniProt P14867+P47870+P18507+P28472+P48169+Q99928+Q9UN88+P34903+O00591+O14764+Q8N1C3+P18505+P78334+P47869+P31644+Q16445); experiment: Binding of [3H]- TBPS radioligand against Gamma-aminobutyric acid receptor at 100 uM; type: protein-complex assay
[4] = molecular target: T1, GABA-A receptor; anion channel (Homo sapiens); experiment: Binding of [3H]- Diazepam radioligand against GABA receptor/chloride channel complex at 100 uM; type: protein-complex assay
In short: (§2)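 Rat cerebral cortical membranes, about 1000 μg protein, in 50 mM Tris pH 7.4. Incubated with 5 nM [3H]diazepam for 30 min at 0 °C, test compound at 100 μM. Nonspecific binding was defined with 10 μM clonazepam. Ended by rapid filtration with one buffer wash, and retained radioactivity was counted.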

[5] = species on record: Mus musculus; experiment: Antiepileptic (anticonvulsant) activity in mice through maximal electroshock seizure (MES) assay; type: functional, organism-based
In short: as §1

[6] = molecular target: T1, GABA-A receptor; anion channel (Homo sapiens); experiment: Binding of [3H]- muscimol radioligand against GABA receptor/chloride channel complex at 100 uM; type: protein-complex assay
In short: (§3)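 Rat brain membranes, about 1000 μg protein, in 50 mM Tris-citrate pH 7.1 with 5 nM [3H]muscimol. Incubated 30 min at 0 °C, test compound at 100 μM. Nonspecific binding was defined with 100 μM GABA. Bound ligand was separated by rapid filtration with one buffer wash, and filter radioactivity was counted.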

[7] = Inhibition of [3H]BTX binding to guinea pig voltage-dependent sodium channel; remark: listed apart in the source
[8] = molecular target: T1, GABA-A receptor; anion channel (Homo sapiens); experiment: Inhibition of [3H]TBPS binding to GABA-A receptor at 100 uM; type: protein-complex assay
In short: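 Rat cerebral cortical membranes, about 1000 μg protein, in 50 mM Tris-citrate pH 7.5 containing 200 mM NaCl with 2 nM [35S]TBPS. Incubated 90 min at 23 °C, test compound at 100 μM. Picrotoxin 10 μM defined nonspecific binding. Ended by rapid filtration with one buffer wash, and filter radioactivity was counted.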

[9] = molecular target: Gamma-aminobutyric acid receptor subunit gamma-1 (Rattus norvegicus) (UniProt P23574); experiment: Inhibition of [3H]- Diazepam binding to Gamma-aminobutyric acid (GABA-A) receptor at 100 uM
In short: as §2

[10] = Inhibition of [3H]BTX binding to guinea pig voltage-dependent sodium channel; remark: listed apart in the source
[11] = system: Mus musculus; experiment: Antiepileptic (anticonvulsant) activity in mice through maximal electroshock seizure (MES) assay. No activity at 300 mg/kg; type: functional, organism-based; design: dose 300 mg/kg
In short: as §1

[12] = molecular target: T1, GABA-A receptor; anion channel (Homo sapiens); experiment: Inhibition of [3H]muscimol binding to GABA-A receptor at 100 uM; type: protein-complex assay
In short: as §3

Sequence of Gamma-aminobutyric acid receptor subunit gamma-1 (Rattus norvegicus) (P23574 whole entry): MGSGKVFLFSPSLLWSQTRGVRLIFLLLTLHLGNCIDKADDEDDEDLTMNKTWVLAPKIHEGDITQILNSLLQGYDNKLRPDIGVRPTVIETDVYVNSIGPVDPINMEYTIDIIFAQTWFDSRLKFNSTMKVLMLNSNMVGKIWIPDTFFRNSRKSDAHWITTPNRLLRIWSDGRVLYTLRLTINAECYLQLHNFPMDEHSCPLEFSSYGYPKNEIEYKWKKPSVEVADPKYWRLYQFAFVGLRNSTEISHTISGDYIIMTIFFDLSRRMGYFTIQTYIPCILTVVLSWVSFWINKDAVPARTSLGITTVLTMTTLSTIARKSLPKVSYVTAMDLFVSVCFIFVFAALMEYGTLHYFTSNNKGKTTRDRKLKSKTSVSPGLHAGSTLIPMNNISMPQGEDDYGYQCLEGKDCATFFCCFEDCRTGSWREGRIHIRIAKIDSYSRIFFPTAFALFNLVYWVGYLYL

SMILES	IC50 [1] [µM]	EC50 [2]	EC50 [5] [mg/kg]	also measured
CN1CCC(OC(=O)c2cccc(O)c2)CC1	> 10	Not Active	–	–
Cc1ccc(C(=O)OC2CCN(C)CC2)cc1	10	Not Active	–	–
CN1CCC(OC(=O)c2ccccc2COc2ccccc2)CC1	> 10	–	26	Stimulation [3]: 37%; inhibition [4]: 37%; inhibition [6]: 35%
CN1CCC(OC(=O)c2ccccc2Oc2ccccc2)CC1	3.6	Not Active	–	–
CCN(CC)CCCOC(=O)c1ccccc1-c1ccccc1	–	–	7.8	inhibition [4]: 51%; IC50 [7]: 4.6 µM; inhibition [8]: 47%; inhibition [6]: 59%
O=C1NC(=O)C(c2ccccc2)(c2ccccc2)N1 [PHENYTOIN]	–	–	9.5	–
CN1CCC(OC(=O)c2ccccc2Br)CC1	> 10	Not Active	–	–
CCN(CC)CCOC(=O)c1ccccc1-c1ccccc1	7.5	–	10	inhibition [4]: 26%; inhibition [8]: 4%; inhibition [6]: 31%
CCN(CC)CCCOC(=O)c1ccccc1CCc1ccccc1	6	–	< 30	–
CN1CCC(OC(=O)c2ccccc2Cc2ccccc2)CC1	3.4	–	< 30	–
CCC(=O)OC1CCN(C)CC1	–	Not Active	–	Stimulation [9]: -14%; IC50 [10]: > 10 µM; Stimulation [3]: 9%; inhibition [6]: 10%
CN1CCC(OC(=O)c2ccc(-c3ccccc3)cc2)CC1	10	–	< 100	–
CN1CCC(OC(=O)c2ccc3ccccc3c2)CC1	> 10	–	< 100	–
CN1CCC(C)(OC(=O)c2ccccc2CCc2ccccc2)CC1	3.2	–	28	Stimulation [3]: 50%; inhibition [4]: 42%; inhibition [6]: 40%
CN1CCC(OC(=O)c2ccc(Cl)cc2)CC1	> 10	Not Active	–	–
COc1ccc(C(=O)OC2CCN(C)CC2)cc1OC	> 10	Not Active	–	–
CN1C(=O)CC(C)(c2ccccc2)C1=O (configuration not stated) [METHSUXIMIDE]	–	–	76	–
COc1ccc(CCC(=O)OC2CCN(C)CC2)cc1OC	> 10	Not Active	–	–
COc1ccccc1C(=O)OC1CCN(C)CC1	> 10	Not Active	–	–
CCN(CC)CC(C)OC(=O)c1ccccc1-c1ccccc1 (configuration not stated)	6.8	–	< 30	–
CN1CCC(OC(=O)c2ccccc2C(=O)c2ccccc2)CC1	–	Not Active	–	IC50 [10]: > 10 µM; Stimulation [3]: 1%; inhibition [4]: 46%; inhibition [6]: 21%
CN1CCC(OC(=O)c2ccccc2-c2ccccc2)CC1	10	–	12	–
CCN(CC)CCOC(=O)c1ccccc1CCc1ccccc1	3.9	–	< 300	–
CN1CCC(C)(OC(=O)c2ccccc2-c2ccccc2)CC1	3.8	Not Active	–	–
CN1CCC(OC(=O)c2ccccc2CCc2ccccc2)CC1	5.4	–	25	inhibition [4]: 50%; inhibition [6]: 27%
Cc1[nH]c(C)c(C(=O)OC2CCN(C)CC2)c1C	> 10	Not Active	–	–
COc1cccc(C(=O)OC2CCN(C)CC2)c1	–	–	< 100	–
CCC1(c2ccccc2)C(=O)NC(=O)NC1=O [PHENOBARBITAL]	–	–	22	–
Cc1cc(C)c(C(=O)OC2CCN(C)CC2)cc1C	> 10	–	–	Stimulation [3]: 3%; inhibition [4]: 37%; EC50 [11]: 46 mg/kg; inhibition [12]: 57%
